Activity calls are given as the source filed them. No cut-off for these calls is given here.
Assays:
REH [1] = assay: Cytotoxicity against human REH cells after 72 hrs by MTT assay; format: functional, cell-based
In short: (§1)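 Log-phase cells (1 × 10⁴/well) were plated in triplicate in RPMI 1640 with 10% heat-inactivated FBS and penicillin/streptomycin, at 37 °C in 5% CO2. Cells were treated with 10, 100 or 250 µM compound and harvested at 48 and 72 h. MTT (5 mg/ml) was added at 37 °C, formazan was dissolved in DMF/SDS detergent, and A570 was read minus a medium blank. Viability is expressed as % of DMSO vehicle, and IC50 was estimated at 72 h.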

K562 [2] = assay: Cytotoxicity against human K562 cells after 72 hrs by MTT assay; format: functional, cell-based; conditions: K562, 72 h; in short: as §1
K562 [3] = assay: Cytotoxicity against human K562 cells at >= 100 uM after 48 to 72 hrs by MTT assay; format: functional, cell-based; in short: as §1
REH [4] = assay: Cytotoxicity against human REH cells at >= 100 uM after 48 to 72 hrs by MTT assay; format: functional, cell-based; in short: as §1
K562 [5] = assay: Cell cycle arrest in human K562 cells assessed as change in cell cycle pattern after 48 hrs by PI staining based flow cytometry; format: functional
In short: (§2)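 K562 cells, 0.75 × 10⁵ cells/ml, incubated at 37 °C with 10, 50 and 100 µM compound for 48 h, with a DMSO vehicle control. Cells were washed, fixed in 70% ethanol, RNase A treated, and stained with propidium iodide for half an hour before flow cytometry. At least 10,000 cells were acquired per sample, and G0/G1 (subG1), G1, S and G2/M fractions were read from the DNA histograms.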

K562 [6] = assay: Cell cycle arrest in human K562 cells assessed as accumulation at G0/G1 phase after 48 hrs by PI staining based flow cytometry; format: functional; in short: as §2
K562 [7] = assay: Cell cycle arrest in human K562 cells assessed as decline of G1 phase after 48 hrs by PI staining based flow cytometry; format: functional; in short: as §2
K562 [8] = assay: Cell cycle arrest in human K562 cells assessed as decline of G2/M phase after 48 hrs by PI staining based flow cytometry; format: functional; in short: as §2
K562 [9] = assay: Induction of apoptosis in human K562 cells assessed as chromosomal DNA fragmentation at 100 uM after 72 hrs by agarose gel electrophoresis; format: functional, cell-based
In short: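 K562 cells were cultured with 10, 50 or 100 µM compound for 72 h, with a DMSO lane as control. Genomic DNA was extracted, resuspended in TE buffer, and run on a 1% agarose gel at 30 V for 6 h. Laddering or smearing was viewed by ethidium bromide staining.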

O=C(CN1C(=O)/C(=C/c2ccc(-c3ccc(Cl)cc3)o2)SC1=S)NCc1ccc(C(F)(F)F)cc1
IC50 (REH [1]): 170 µM | IC50 (K562 [2]): 155 µM

Cc1ccc(CNC(=O)CN2C(=O)/C(=C/c3ccc(-c4ccc(Cl)cc4)o3)SC2=S)cc1
IC50 (REH [1]): 45 µM | Activity (K562 [3]): Active | Activity (REH [4]): Active | IC50 (K562 [2]): 45 µM

O=C(CN1C(=O)/C(=C/c2ccc(-c3ccc(Cl)cc3)o2)SC1=S)NCc1ccccc1Cl
IC50 (REH [1]): 70 µM | Activity (K562 [3]): Active | Activity (REH [4]): Active | IC50 (K562 [2]): 64 µM

N#Cc1cc(NC(=O)CN2C(=O)/C(=C/c3ccc(-c4ccc(Cl)cc4)o3)SC2=S)ccc1C(F)(F)F
IC50 (REH [1]): > 250 µM | IC50 (K562 [2]): > 250 µM

COc1ccc(CNC(=O)CN2C(=O)/C(=C/c3ccc(-c4ccc(Cl)cc4)o3)SC2=S)cc1
IC50 (REH [1]): 44 µM | Activity (K562 [5]): Dose-dependent effect | Activity (K562 [6]): Active | Activity (K562 [7]): Active | Activity (K562 [8]): Active | Activity (K562 [9]): Active | Activity (K562 [3]): Active | Activity (REH [4]): Active | IC50 (K562 [2]): 40 µM

Cc1cccc(CNC(=O)CN2C(=O)/C(=C/c3ccc(-c4ccc(Cl)cc4)o3)SC2=S)c1
IC50 (REH [1]): 53 µM | Activity (K562 [5]): Dose-dependent effect | Activity (K562 [6]): Active | Activity (K562 [7]): Active | Activity (K562 [8]): Active | Activity (K562 [3]): Active | Activity (REH [4]): Active | IC50 (K562 [2]): 48 µM

CCCCCCNC(=O)CN1C(=O)/C(=C/c2ccc(-c3ccc(Cl)cc3)o2)SC1=S
IC50 (REH [1]): 55 µM | Activity (K562 [3]): Active | Activity (REH [4]): Active | IC50 (K562 [2]): 50 µM

N#Cc1ccc(NC(=O)CN2C(=O)/C(=C/c3ccc(-c4ccc(Cl)cc4)o3)SC2=S)cc1
IC50 (REH [1]): 90 µM | IC50 (K562 [2]): 85 µM

O=C(CN1C(=O)/C(=C/c2ccc(-c3ccc(Cl)cc3)o2)SC1=S)NCc1ccc(F)cc1
IC50 (REH [1]): 165 µM | IC50 (K562 [2]): 150 µM

O=C(CN1C(=O)/C(=C/c2ccc(-c3ccc(Cl)cc3)o2)SC1=S)NCc1ccc(Br)cc1
IC50 (REH [1]): 75 µM | Activity (K562 [3]): Active | Activity (REH [4]): Active | IC50 (K562 [2]): 68 µM

O=C(CN1C(=O)/C(=C/c2ccc(-c3ccc(Cl)cc3)o2)SC1=S)Nc1nnn[nH]1
IC50 (REH [1]): 50 µM | Activity (K562 [3]): Active | Activity (REH [4]): Active | IC50 (K562 [2]): 52 µM
